Calls of active or inactive are those of the source. The rule behind the calls is not given here.

Data set [1] in a line: Cytotoxicity against human SRA 01/04 cells at 64 uM after 24 hrs by LDH release assay. In kind it is cell-based. In a few lines:
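SRA01/04 lens epithelial cells seeded at 5,000/well, after 15–18 h washed with serum-free medium and exposed 24 h to test sample, final 64 lmol/L from DMSO stock. LDH in supernatant read at 570 nm. Percent specific release = (S−N)/(P−N)×100, P being 0.2% Tween-20 lysis and N cell- and serum-free medium. Triplicate means.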
Background: LDH leaks from cells whose membrane has failed.

Data set [2] in a line: Inhibition of PMA-stimulated pro MMP9 production in human SRA 01/04 cells after 24 hrs by SDS-PAGE based gelatin zymography assay. In kind it is functional, cell-based. The essentials:
(§1)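 Confluent SRA01/04 cells (DMEM, 20% heat-inactivated FBS, 37 °C, 5% CO2) treated 24 h with test sample at 0.25, 1, 4, 16, 64 µM plus PMA 10 nM or TNF-a 10 ng/mL. Media run on 10% SDS–PAGE with 0.6 mg/mL gelatin, incubated at 37 °C in Tris–HCl pH 7.5/CaCl2/ZnCl2, Coomassie-stained. Pro-MMP-9 bands quantified densitometrically, giving IC50, triplicate means.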

The nature of data set [3]: Inhibition of TNFalpha-stimulated pro MMP9 production in human SRA 01/04 cells after 24 hrs by SDS-PAGE based gelatin zymography assay. The class given is functional, cell-based. The essentials: as §1
Data set [4] can be described thus: Ratio of IC50 for PMA-stimulated pro MMP9 production in human SRA 01/04 cells to IC50 for TNFalpha-stimulated pro MMP9 production in human SRA 01/04 cells. In kind it is functional.
The species named for another data set is Homo sapiens. In words: Inhibition of PMA-stimulated pro MMP9 production in human SRA 01/04 cells at 64 uM after 24 hrs by SDS-PAGE based gelatin zymography assay. The class given is functional, cell-based.

By IC50 is commonly meant the midpoint of a concentration-inhibition curve. High values mean lower potency, low ones higher potency. As for `COc1c(OC)c(OC)c2c(=O)cc(-c3cc(O)cc(O)c3)oc2c1OC`, the Activity result in data set [1] is “Non-toxic”. In addition, the figures for the IC50 in data set [2] and in data set [3] were 8.1 µM and 24 µM, respectively.
In the same order, the values of `COc1cc(OC)cc(-c2cc(=O)c3c(OC)c(OC)c(OC)c(OC)c3o2)c1` are “Non-toxic”, 12 µM and 25.8 µM.
With `COc1cc(-c2cc(=O)c3c(O)c(OC)c(OC)c(OC)c3o2)ccc1O`, in data set [1], the Activity result was “Non-toxic”. In addition, the IC50 in data set [2] was determined as 0.7 µM; in data set [3] it was 10.6 µM. Besides, the Ratio IC50 in data set [4] is 15.
For the compound `COc1c(OC)c(OC)c2c(=O)cc(-c3ccc(O)cc3)oc2c1OC`, the Activity result in data set [1] is given as “Non-toxic”. Also, the IC50 in data set [2] turned out to be 2.6 µM; in data set [3] it was 14.3 µM.
Take `COc1c(OC)c(O)c2c(=O)cc(-c3ccc(O)cc3)oc2c1OC` [XANTHOMICROL]: the Activity result in data set [1] was “Non-toxic”. Further, the IC50 was found to be 3.5 µM in data set [2] and 22.3 µM in data set [3]. Besides, in data set [4], the “Ratio IC50” value is reported as 6.
In the same order, the values of `COc1c(OC)c(OC)c2c(=O)cc(-c3ccccc3O)oc2c1OC` are “Non-toxic”, 0.4 µM, 68 µM and 170.
Consider `COc1c(OC)c(OC)c2c(=O)cc(-c3cccc(OCc4ccccc4)c3)oc2c1OC`, for which, in data set [1], the Activity result is listed as “Toxic”.
`COc1ccccc1-c1cc(=O)c2c(OC)c(OC)c(OC)c(OC)c2o1`: the Activity result in data set [1] is given as “Non-toxic”. Further, the figures for the IC50 in data set [2] and in data set [3] were 13.7 µM and 24 µM, respectively.
Take `COc1ccc(-c2cc(=O)c3c(O)c(OC)c(OC)c(OC)c3o2)cc1O`: in data set [1], the Activity result is given as “Non-toxic”. In the data set listed under Homo sapiens, the inhibition entry was “inactive”. For the same compound, the IC50 stood at 1.5 µM in data set [2] and 29.6 µM in data set [3].
As for `COc1ccc(-c2cc(=O)c3c(OC)c(OC)c(OC)c(OC)c3o2)cc1` [TANGERETIN], in data set [1], the Activity entry is listed as “Non-toxic”. In addition, the IC50 came out at 6.8 µM in data set [2] and 33.2 µM in data set [3].
On the same counts, the results for `COc1cccc(-c2cc(=O)c3c(OC)c(OC)c(OC)c(OC)c3o2)c1` are “Non-toxic”, 5.5 µM and 15.5 µM.
Consider `COc1c(OC)c(OC)c2c(=O)cc(-c3cccc(O)c3)oc2c1OC`, for which the Activity entry in data set [1] is reported as “Non-toxic”. In addition, the inhibition result in the data set filed under Homo sapiens is “inactive”. Also, the IC50 in data set [2] amounted to 2.5 µM; in data set [3], 23.5 µM.
On to `COc1ccc(-c2cc(=O)c3c(O)c(OC)c(OC)c(OC)c3o2)cc1OC` [5-DEMETHYLNOBILETIN], for which the Activity result in data set [1] is “Non-toxic”. Moreover, the inhibition result in the data set listed under Homo sapiens was “inactive”. Further, the IC50 in data set [2] was determined as 3 µM; in data set [3] it was 42.4 µM. Further, the Ratio IC50 in data set [4] was found to be 14.
Turning to `COc1c(OC)c(OC)c2c(=O)cc(-c3ccc(OCc4ccccc4)cc3)oc2c1OC`, the Activity result in data set [1] is listed as “Toxic”.

The values are drawn from ChEMBL document CHEMBL1926519, “B-Ring-modified and/or 5-demethylated nobiletin congeners: inhibitory activity against pro-MMP-9 production” (Bioorg Med Chem, 2011).
